Experiments:
[1] = target: T1, Broad substrate specificity ATP-binding cassette transporter ABCG2 (Homo sapiens, UniProt Q9UNQ0); assay: Modulation of ABCG2 (unknown origin) expressed in High Five insect cell vesicle membrane assessed as stimulation of ATPase activity after 20 mins by colorimetric assay
T1 sequence (Q9UNQ0 whole entry): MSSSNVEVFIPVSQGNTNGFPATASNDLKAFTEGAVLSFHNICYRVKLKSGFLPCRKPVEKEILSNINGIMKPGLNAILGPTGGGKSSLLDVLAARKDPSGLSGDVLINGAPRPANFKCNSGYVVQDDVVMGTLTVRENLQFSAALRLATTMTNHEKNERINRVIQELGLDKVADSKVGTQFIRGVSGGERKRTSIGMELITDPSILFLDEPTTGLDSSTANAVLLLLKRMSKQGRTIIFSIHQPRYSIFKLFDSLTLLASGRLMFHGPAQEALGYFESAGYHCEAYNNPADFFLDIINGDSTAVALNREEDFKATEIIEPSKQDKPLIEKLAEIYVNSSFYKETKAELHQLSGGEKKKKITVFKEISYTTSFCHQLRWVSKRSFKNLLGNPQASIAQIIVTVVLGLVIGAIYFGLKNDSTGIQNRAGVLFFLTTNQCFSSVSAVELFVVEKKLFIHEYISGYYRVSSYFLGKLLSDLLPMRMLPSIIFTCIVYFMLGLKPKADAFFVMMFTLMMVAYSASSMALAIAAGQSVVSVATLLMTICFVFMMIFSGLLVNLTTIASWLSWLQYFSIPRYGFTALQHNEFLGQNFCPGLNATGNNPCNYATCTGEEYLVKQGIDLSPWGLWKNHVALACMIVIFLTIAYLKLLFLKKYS
Summary of the method: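 Membrane vesicles from ABCG2-expressing High Five cells were incubated with LCA (0–390 μM) at 37 °C for 20 min in 50 mM MES-Tris pH 6.8 with ouabain, DTT, NaN3, EGTA and KCl, ±0.3 mM vanadate. Liberated Pi was read by molybdate/ascorbate colorimetry at 880 nm. Vi-sensitive activity = activity minus activity with vanadate; mean ± SD of three experiments.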

S1-M1-80 = assay: Induction of apoptosis in human S1-M1-80 cells harboring ABCG2 (unknown origin) assessed as early apoptotic cells at 10 uM incubated for 48 hrs by annexin V/propidium iodide staining based flow cytometry (reference value: 2.8%); assay type: functional
S1 = assay: Induction of apoptosis in human S1 cells assessed as early apoptotic cells at 10 uM incubated for 48 hrs by annexin V/propidium iodide staining based flow cytometry (reference value: 2%); assay type: functional
Summary of the method: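 S1 cells were exposed for 48 h to DMSO, 10 μM compound, 5 μM topotecan, or 5 μM topotecan plus 10 μM compound. They were then stained with 1.25 μg/mL annexin V–FITC and 0.1 mg/mL PI for 15 min at room temperature. 10000 cells per sample were analysed by flow cytometry; three independent experiments.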

HEK293 [2] = assay: Induction of pheophorbide A accumulation in HEK293 cells at 20 uM incubated for 1 hr by FACScan flow cytometry; assay type: cell-based; conditions: human, hek293, 1 h
Summary of the method: (§1)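 Cells held drug-free 7 days. 3 × 10^5 cells were suspended in IMDM with 5% FCS and loaded with pheophorbide A (ex 395/em 670 nm) for 1 h, with or without LCA (20 μM for single-concentration accumulation) or Ko143 3 μM as reference. Read immediately by flow cytometry. Efflux inhibition was run over a concentration range; mean ± SD of three experiments.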

[3] = target: T1, Broad substrate specificity ATP-binding cassette transporter ABCG2; assay: Modulation of ABCG2 (unknown origin) expressed in S1-M1-80 cells assessed as increase in intracellular pheophorbide A accumulation at 20 uM incubated for 1 hr by FACScan flow cytometry; assay type: cell-based; conditions: s1-m1-80, 1 h; summary of the method: as §1
[4] = target: ATP-dependent translocase ABCB1 (Homo sapiens, UniProt P08183); assay: Modulation of human ABCB1 expressed in HEK293/MDR19 cells assessed as increase in intracellular calcein-AM accumulation at 20 uM incubated for 10 mins by FACScan flow cytometry; assay type: cell-based
Summary of the method: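 Cells held drug-free 7 days. 3 × 10^5 cells in IMDM with 5% FCS were loaded with calcein-AM for 10 min, with or without 20 μM LCA. Reference inhibitors were tariquidar 3 μM (ABCB1) and MK-571 25 μM (ABCC1). Calcein fluorescence (ex 485/em 535 nm) was read by flow cytometry; at least three independent experiments.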

GES1 = assay: Cytotoxicity against human GES-1 cells; assay type: cell-based
NCI-H460 = assay: Effect on topotecan-induced cytotoxicity against human H460 cells assessed as fold change in topotecan IC50 at 0.5 uM after 72 hrs by MTT assay relative to topotecan IC50; assay type: functional
Summary of the method: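 Parental S1 colon and H460 lung cancer cells were exposed for 72 h to a mitoxantrone or topotecan concentration series, with or without modulator at 0.5–3.0 μM, and read by MTT. Fold-reversal is IC50 without modulator divided by IC50 with modulator, taken from dose-response curves of three independent experiments.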

[5] = target: T1, Broad substrate specificity ATP-binding cassette transporter ABCG2; assay: Reversal of ABCG2 (unknown origin)-mediated multidrug resistance in human S1-M1-80 cells assessed as fold-change in topotecan IC50 at 3 uM after 72 hrs by MTT assay relative to topotecan IC50; assay type: cell-based; conditions: s1-m1-80, 72 h
Summary of the method: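 MTT readout in S1-M1-80 colon cancer cells (mitoxantrone-selected, held in 80 μM mitoxantrone, then drug-free 7 days before assay). Cells were seeded at 5000/well for 24 h, then given increasing mitoxantrone or topotecan with DMSO or non-toxic modulator for 72 h at 37 °C. IC50 came from fitted dose-response curves (at least three independent experiments). Fold-reversal = IC50 without modulator ÷ IC50 with modulator.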

[6] = target: T1, Broad substrate specificity ATP-binding cassette transporter ABCG2; assay: Reversal of ABCG2 (unknown origin)-mediated multidrug resistance in human S1-M1-80 cells assessed as fold-change in mitoxantrone IC50 at 0.5 uM after 72 hrs by MTT assay relative to mitoxantrone IC50; assay type: cell-based; conditions: s1-m1-80, 72 h
Summary of the method: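 Cells held drug-free 7 days, seeded at 5000 per well for 24 h, then exposed 72 h to mitoxantrone or topotecan dilutions with DMSO (≤0.5%), LCA 0.5–3.0 μM, or Ko143 1.0 μM. Viability was read by MTT. IC50 came from fitted dose-response curves of three independent experiments. Fold-reversal = IC50 without modulator divided by IC50 with modulator.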

HEK293 [7] = assay: Effect on mitoxantrone-induced cytotoxicity against HEK293 cells assessed as fold change in mitoxantrone IC50 at 1 uM after 72 hrs by CCK8 assay relative to mitoxantrone IC50; assay type: cell-based; conditions: human, hek293, 72 h
Summary of the method: (§2)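 Reversal assay in parental pcDNA-HEK293 and transfected HEK293 lines (ABCB1 for colchicine, ABCC1 for etoposide, ABCG2 for mitoxantrone/topotecan). Substrate drug series was given with or without nontoxic modulator (0.5, 1.0, 2.0 or 3.0 μM) for 72 h, with a CCK-8 read-out. Fold-reversal is substrate IC50 without modulator divided by IC50 with modulator. Three independent experiments.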

HEK293 [8] = assay: Effect on Colchicine-induced cytotoxicity against HEK293 cells assessed as fold change in colchicine IC50 at 1 uM after 72 hrs by CCK8 assay relative to colchicine IC50; assay type: cell-based; conditions: human, hek293, 72 h; summary of the method: as §2

ATP-dependent translocase ABCB1, sequence (P08183 whole entry): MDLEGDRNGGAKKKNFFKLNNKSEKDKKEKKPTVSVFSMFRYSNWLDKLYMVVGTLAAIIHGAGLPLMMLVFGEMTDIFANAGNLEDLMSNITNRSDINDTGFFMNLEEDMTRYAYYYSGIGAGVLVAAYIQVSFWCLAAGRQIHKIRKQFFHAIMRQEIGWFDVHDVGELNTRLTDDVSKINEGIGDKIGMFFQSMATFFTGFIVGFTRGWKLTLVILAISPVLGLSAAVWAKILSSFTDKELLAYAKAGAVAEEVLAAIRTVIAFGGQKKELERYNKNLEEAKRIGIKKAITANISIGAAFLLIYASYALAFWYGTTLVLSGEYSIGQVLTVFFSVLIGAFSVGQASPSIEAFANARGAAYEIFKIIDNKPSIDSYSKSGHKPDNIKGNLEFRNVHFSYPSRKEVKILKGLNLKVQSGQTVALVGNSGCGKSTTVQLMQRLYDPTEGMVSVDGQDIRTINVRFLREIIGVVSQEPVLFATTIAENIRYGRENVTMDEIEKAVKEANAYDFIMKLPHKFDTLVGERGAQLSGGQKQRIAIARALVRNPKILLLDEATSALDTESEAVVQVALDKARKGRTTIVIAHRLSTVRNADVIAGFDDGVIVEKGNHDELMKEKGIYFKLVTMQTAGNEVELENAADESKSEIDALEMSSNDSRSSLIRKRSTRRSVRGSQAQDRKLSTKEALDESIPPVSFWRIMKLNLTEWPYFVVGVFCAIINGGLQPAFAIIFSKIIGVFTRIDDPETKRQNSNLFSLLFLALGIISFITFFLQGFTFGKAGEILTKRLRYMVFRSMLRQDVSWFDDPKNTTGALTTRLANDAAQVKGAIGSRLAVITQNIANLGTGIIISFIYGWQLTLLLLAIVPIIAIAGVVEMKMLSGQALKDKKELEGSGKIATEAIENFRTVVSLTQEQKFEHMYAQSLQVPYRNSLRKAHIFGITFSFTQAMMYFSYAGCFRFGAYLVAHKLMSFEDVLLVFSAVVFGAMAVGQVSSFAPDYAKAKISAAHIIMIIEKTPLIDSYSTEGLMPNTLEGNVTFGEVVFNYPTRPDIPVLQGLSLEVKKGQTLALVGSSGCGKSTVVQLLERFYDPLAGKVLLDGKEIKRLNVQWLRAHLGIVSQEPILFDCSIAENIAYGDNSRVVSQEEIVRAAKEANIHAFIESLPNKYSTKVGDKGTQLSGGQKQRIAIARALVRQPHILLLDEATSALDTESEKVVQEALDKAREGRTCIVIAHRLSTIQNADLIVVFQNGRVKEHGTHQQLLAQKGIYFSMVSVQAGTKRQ

- EC50 [1]: 14 µM
- Activity ([1]; human, 20 min): Dose-dependent effect
- Activity [3]: Active
- Activity [4]: Not Active
- fold change (FC) [5]: 32.7
SMILES: C=CC(C)(C)c1cc(/C=C/C(=O)c2ccc(O)cc2)c(OC)cc1O [LICOAGROCHACONE A]
- Activity (S1-M1-80): 2.5%
- Activity (S1): 1.7%
- Activity (HEK293 [2]): Non-Toxic
- IC50 (GES1): > 180 µM
- fold change (FC) (NCI-H460): 1.5
- fold change (FC) [6]: 1.9
- fold change (FC) (HEK293 [7]): 1
- fold change (FC) (HEK293 [8]): 1.1

Source: ChEMBL document CHEMBL4627381, “Licochalcone A Selectively Resensitizes ABCG2-Overexpressing Multidrug-Resistant Cancer Cells to Chemotherapeutic Drugs” (J Nat Prod, 2020)
